The record followed here is ChEMBL document CHEMBL4177644, “Design, synthesis and biological activity of 3-pyrazine-2-yl-oxazolidin-2-ones as novel, potent and selective inhibitors of mutant isocitrate dehydrogenase 1” (Bioorg Med Chem, 2017).

Series [1] concerns Isocitrate dehydrogenase [NADP] cytoplasmic (Homo sapiens), O75874 [R132C]. The experiment in a line: Inhibition of IDH1 R132C mutant (unknown origin) expressed in HEK293T cells assessed as reduction in D-2-HG levels at 50 uM after 72 hrs relative to control; values are per cent of control.
Isocitrate dehydrogenase [NADP] cytoplasmic (Homo sapiens), O75874 [R132C], sequence (O75874 whole entry R132C): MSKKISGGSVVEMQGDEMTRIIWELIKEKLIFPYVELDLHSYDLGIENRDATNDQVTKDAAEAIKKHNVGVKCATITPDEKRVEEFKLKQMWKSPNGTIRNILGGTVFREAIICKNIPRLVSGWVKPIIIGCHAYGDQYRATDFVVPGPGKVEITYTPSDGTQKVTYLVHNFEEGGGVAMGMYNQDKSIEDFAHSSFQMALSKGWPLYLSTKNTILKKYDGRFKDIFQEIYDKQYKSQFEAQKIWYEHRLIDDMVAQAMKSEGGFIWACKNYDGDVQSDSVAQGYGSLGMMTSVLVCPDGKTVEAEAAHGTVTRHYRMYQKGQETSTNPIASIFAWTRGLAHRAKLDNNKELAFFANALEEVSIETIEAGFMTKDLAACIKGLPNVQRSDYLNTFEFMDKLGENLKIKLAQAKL
The subject of series [2] is Isocitrate dehydrogenase [NADP] cytoplasmic (Homo sapiens), O75874 [R132H]. The experiment in a line: Inhibition of IDH1 R132H mutant (unknown origin) expressed in HEK293T cells assessed as reduction in D-2-HG levels at 10 uM after 72 hrs relative to control; values are per cent of control.
Series [3] has as its system HEK-293T. Kind of series: Cytotoxicity against HEK293T cells harboring WT-IDH1 at 10 uM after 72 hrs by CellTiter-Glo assay. As to conditions: human. The format is cell-based. An outline of the steps:
(§1)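 HEK-293T cells stably carrying IDH1 wild-type (pMXs-IDH1wt-IRES-BsdR, blasticidin-selected), 10 000 cells per well in DMEM with 10% FCS, 37 °C, 5% CO2. Compound added at the stated concentration for 72 h. Viability read by CellTiter-Glo luminescence.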
On the technique in general: ATP-based viability assays read luminescence as a measure of living cells.

Series [4] deals with Isocitrate dehydrogenase [NADP] cytoplasmic (Homo sapiens), O75874 [R132H]. Kind of series: Inhibition of IDH1 R132H mutant (unknown origin) expressed in HEK293T cells assessed as reduction in D-2-HG levels at 50 uM after 72 hrs relative to control; values are per cent of control.
Isocitrate dehydrogenase [NADP] cytoplasmic (Homo sapiens), O75874 [R132H], sequence (O75874 whole entry R132H): as the sequence (O75874 whole entry R132C) above, with C132H counted along it
In series [5] the test system is Isocitrate dehydrogenase [NADP] cytoplasmic (Homo sapiens), O75874 [R132C]. Kind of series: Inhibition of IDH1 R132C mutant (unknown origin) expressed in HEK293T cells assessed as reduction in D-2-HG levels at 10 uM after 72 hrs relative to control; values are per cent of control.
Series [6] in a line: Permeability of compound at 25 ug/ml after 18 hrs by PAMPA-BBB assay. The note with it: read-out: Peff. The class given is ADME. The procedure, abridged: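 PAMPA-BBB with porcine polar brain lipid (20 mg/mL, 4 µL per filter). DMSO stock 5 mg/ml diluted in PBS to 25 ug/ml final, 300 uL in donor, 150 µL PBS in acceptor. Sandwich left 18 h at room temperature. Acceptor and reference concentrations read by UV plate reader, Pe calculated by formula. Mean ± SD of three independent experiments.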
(The PAMPA barrier holds no transporters, so it reflects passive diffusion.)

Series [7] deals with HEK-293T. The experiment in a line: Cytotoxicity against HEK293T cells harboring WT-IDH1 at 50 uM after 72 hrs by CellTiter-Glo assay. The format is cell-based. The note with it: human. The procedure, abridged:
as §1

A short description of series [8]: Cytotoxicity against HEK293T cells harboring WT-IDH1 assessed as cell survival at 50 uM after 72 hrs by CellTiter-Glo assay relative to control. The format is cell-based, HEK-293T. As to conditions: human, read-out: Survival. The procedure, abridged:
(§2)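 HEK293 cells stably expressing wild-type IDH1 (cDNA in pMXs-GW-IRES-BsdR, transfected with FuGene HD, selected with blasticidin S), grown in DMEM with 10% fetal calf serum and 1% penicillin/streptomycin at 37 °C, 5% CO2. Seeded at 10 000 cells/well in 96-well plates, treated with compound for 72 h; viability read by CellTiter-Glo luminescence.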

Series [9] is described as follows: Cytotoxicity against HEK293T cells harboring WT-IDH1 assessed as cell survival at 10 uM after 72 hrs by CellTiter-Glo assay relative to control. The format is cell-based, HEK-293T. As to conditions: human, read-out: Survival. The procedure, abridged: as §2

Usually residual activity stands for the signal under treatment as a percentage of the control signal. `CC(C)[C@H]1COC(=O)N1c1ccnc(N[C@@H](C)c2ccc(-c3ccccn3)cc2)n1`: the figures for the residual activity in series [1], in series [2] and in [4] were 29.7%, 33.9% and 24.7%, respectively. In addition, in the series with HEK-293T [3], the Activity result was “Non-Toxic”.
Regarding `COc1ccc(-c2ccc([C@H](C)Nc3cncc(N4C(=O)OC[C@@H]4C(C)C)n3)cc2)cc1`, the residual activity in series [1] was 51.7%; in series [2], 47.7%; in series [5] it was 51.3%; in series [4], 31.9%. The Activity result in the series with HEK-293T [3] was “Non-Toxic”.
With `CNCCCN1c2ccccc2CCc2ccccc21` [DESIPRAMINE], in series [6], the Papp at 18 h, 25 ug/ml stood at 8.82 ×10⁻⁶ cm/s.
As to `CC(C)[C@H]1COC(=O)N1c1cncc(N[C@@H](C)c2ccc(-c3ccc(F)cc3)cc2)n1`, the figures for the Activity entry in the series with HEK-293T [7] and in the series with HEK-293T [3] were “Toxic” and “Non-Toxic”, respectively. The residual activity turned out to be 51.3% in [1], 34.3% in series [2], 39% in series [5] and 33% in series [4].
Consider `CC(C)[C@H]1COC(=O)N1c1cncc(N[C@@H](C)c2ccc(-c3ccc4ccccc4c3)cc2)n1`, for which the residual activity turned out to be 73.9% in series [1], 85.4% in series [2], 71.3% in [5] and 39.5% in series [4]. In the series on HEK-293T [3], the Activity entry is reported as “Non-Toxic”.
On to `Cc1noc(C)c1-c1ccc([C@H](C)Nc2cncc(N3C(=O)OC[C@@H]3C(C)C)n2)cc1`, for which the Activity entry with HEK-293T [7] is “Toxic”; in the series with HEK-293T [3], “Non-Toxic”. In addition, the residual activity in [1] worked out at 30.2%; in series [2], 47.9%; in series [5], 54.1%; in series [4], 21.5%.
For `CC(C)[C@H]1COC(=O)N1c1cncc(N[C@@H](C)c2ccc(-c3cccc(F)c3)cc2)n1`, the residual activity in series [1] came to 50.6%; in series [2], 97.2%; in series [5] it was 116%; in series [4], 34.7%. For the same compound, the Activity entry in the series on HEK-293T [3] is on record as “Non-Toxic”.
Regarding `CC(C)[C@H]1COC(=O)N1c1cncc(N[C@@H](C)c2ccc(-c3ccc(C(F)(F)F)cc3)cc2)n1`, the Activity result in the series on HEK-293T [7] was “Toxic”; in the series on HEK-293T [3], “Non-Toxic”. Besides, the residual activity in [1] was determined as 27.4%; in series [2] it was 28%; in series [5], 39.9%; in series [4], 30.7%.
Turning to `CC(C)[C@H]1COC(=O)N1c1cncc(N[C@@H](C)c2ccc(-c3ccccc3F)cc2)n1`, the residual activity in [1] amounted to 44.1%; in [2] it was 78.4%; in [5], 89.9%; in [4], 28%. Moreover, the Activity entry with HEK-293T [3] is “Non-Toxic”.
Turning to `Cc1ccc(-c2ccc([C@H](C)Nc3cncc(N4C(=O)OC[C@@H]4C(C)C)n3)cc2)cc1`, the residual activity in series [1] stood at 54.8%; in series [2] it was 70.5%; in series [5], 74.9%; in series [4], 38.7%. In addition, the Activity entry with HEK-293T [3] is “Non-Toxic”.
In the case of `COc1cccc(-c2ccc([C@H](C)Nc3cncc(N4C(=O)OC[C@@H]4C(C)C)n3)cc2)c1`, the residual activity is 41.7% in series [1], 59.8% in series [2], 86% in [5] and 33.9% in series [4]. For the same compound, the Activity entry in the series with HEK-293T [3] is listed as “Non-Toxic”.
For the compound `Cc1cccc(-c2ccc([C@H](C)Nc3cncc(N4C(=O)OC[C@@H]4C(C)C)n3)cc2)c1`, the residual activity in [1] amounted to 29.7%; in series [2] it was 49.7%; in series [5] it was 51.1%; in [4] it was 28.5%. Further, the Activity entry in the series on HEK-293T [3] is reported as “Non-Toxic”.
As for `CC(C)[C@H]1COC(=O)N1c1cncc(N[C@@H](C)c2ccc(-c3ccccc3)cc2)n1`, the residual activity in series [1] is 108%; in series [2], 50%; in series [5], 50.4%; in series [4] it was 38.8%. Moreover, the Activity entry with HEK-293T [3] is on record as “Non-Toxic”.
Consider `COc1ccccc1-c1ccc([C@H](C)Nc2cncc(N3C(=O)OC[C@@H]3C(C)C)n2)cc1`, for which the residual activity in series [1] is 28.2%; in [2], 31.9%; in series [5], 40.6%; in [4] it was 24.6%. In addition, the viability at 72 h, 50 µM in [8] came out at 74.5%. Further, the viability at 72 h, 10 µM in series [9] came to 89.8%. Besides, in [6], the Papp at 18 h, 25 ug/ml came to 6.65 ×10⁻⁶ cm/s. In the series on HEK-293T [3], the Activity entry is given as “Non-Toxic”.
As for `Cc1ccccc1-c1ccc([C@H](C)Nc2cncc(N3C(=O)OC[C@@H]3C(C)C)n2)cc1`, the residual activity is 29.1% in series [1], 39.2% in series [2], 44.6% in [5] and 28.3% in series [4]. Besides, the Activity entry in the series with HEK-293T [3] is “Non-Toxic”.
